Hck Nef HTS = inhibitors of human Hck kinase activated by Nef; 0.68% of 220,000 active; AID 463187; P08631; inhibition, % at 20 µM; Recombinant Hck-YEEI plus Nef, Z-Lyte FRET kinase assay;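 active = Hck-Nef kinase inhibition above about 50%, limit read from the data; inactive = inhibition below that limit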
Runt-SMMHC FRET = blocks binding of human RUNX1 Runt domain to CBFb-SMMHC. inhibition, % at 20 µM. 0.74% of 220,000 active. Cerulean-Runt/Venus-CBFb-SMMHC FRET ratio 530/480, 1 h. AID 1434. Q01196+Q13951;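 active = mean inhibition across duplicate retests at 20 µM reaching about 50%, limit read from the data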;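 also: inhibitors lower the FRET ratio by blocking Runt binding to CBFb-SMMHC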
RanGTP-Imp inh = disruptors of Ran-importin-beta complex formation – biochemical, FRET, CFP-Ran, YFP-importin-beta, homogeneous, primary screen; inhibition, % (test concentration not listed); cell-free CFP-Ran/YFP-importin-beta FRET ratio; AID 2216; 1.1% of 300,000 active;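 active = more than half of the replicate wells show a fall in the fluorescence ratio signal beyond about 16%, limit read from the data, passing the limit was not always enough; inconclusive = exactly half of the replicate wells pass the set limit; inactive = fewer than half of replicates pass the limit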
Runt-CBFb FRET = Runt domain-CBFb interaction inhibition. Q01196+Q13951. Cerulean-Runt/Venus-CBFb FRET ratio 530/480, 1 h. inhibition, % at 20 µM. 0.46% of 220,000 active;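 active = inhibition over about 50% at 20 µM in the single-dose screen, limit read from the data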
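Measured by: fluorescence energy transfer, 422 nm excitation, 530/480 nm emission; Assay system: Cerulean-Runt domain; Medium: Tris pH 7.5 buffer with BSA; Measure: loss of energy transfer signal; Controls: 5 µM unlabeled CBFb as full-inhibition high control; Incubation: protein complex preformed 1 h, compound exposure 1 h, room temperature, dark.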
TbHK1 inh = T. brucei hexokinase 1 inhibition; recombinant TbHK1, G6PDH-coupled NADH A340; inhibition, % at 10 µM; 0.11% of 220,000 active;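 active = inhibition of 50% or more in the single-dose primary screen; inactive = inhibition below 50%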
p97 inhibitor = human p97 ATPase inhibition; P55072; recombinant p97 ATPase, Kinase-Glo ATP luminescence, 3 h; inhibition, % at 8 µM; 0.42% of 220,000 active; in the data active = inhibition above about 15%
Target sequence (P55072 whole entry, looked up): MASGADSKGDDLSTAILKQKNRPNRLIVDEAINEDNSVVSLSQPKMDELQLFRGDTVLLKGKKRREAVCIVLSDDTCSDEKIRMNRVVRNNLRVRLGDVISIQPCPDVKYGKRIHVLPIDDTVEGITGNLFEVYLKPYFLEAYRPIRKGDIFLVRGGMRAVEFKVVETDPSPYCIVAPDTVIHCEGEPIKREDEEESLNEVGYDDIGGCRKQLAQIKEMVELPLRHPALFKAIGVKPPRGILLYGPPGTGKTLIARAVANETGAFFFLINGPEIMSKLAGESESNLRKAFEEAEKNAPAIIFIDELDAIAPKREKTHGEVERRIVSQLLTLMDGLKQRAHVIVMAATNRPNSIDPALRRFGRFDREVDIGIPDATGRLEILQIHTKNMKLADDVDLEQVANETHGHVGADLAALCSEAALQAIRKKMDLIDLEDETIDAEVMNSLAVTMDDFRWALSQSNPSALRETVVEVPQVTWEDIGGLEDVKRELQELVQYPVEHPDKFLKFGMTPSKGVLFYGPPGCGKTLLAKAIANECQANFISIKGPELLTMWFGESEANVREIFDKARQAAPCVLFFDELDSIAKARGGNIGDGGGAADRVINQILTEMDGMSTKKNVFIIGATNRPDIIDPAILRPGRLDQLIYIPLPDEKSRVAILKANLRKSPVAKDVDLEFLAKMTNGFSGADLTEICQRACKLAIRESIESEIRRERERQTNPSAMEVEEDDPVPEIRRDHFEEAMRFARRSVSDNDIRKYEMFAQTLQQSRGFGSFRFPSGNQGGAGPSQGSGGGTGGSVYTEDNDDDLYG
p97 inh conf = human p97 ATPase inhibition, confirmation | shares compounds with p97 inhibitor | recombinant p97 ATPase, Kinase-Glo ATP luminescence | inhibition, % at 8 µM | 44% of 760 active;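 active = percent inhibition of p97 ATPase above a set limit, the primary screen's mean plus 3 SD, cut at about 15% in these data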
Large screens that a line does not name were inactive (follow-up assays come after a bar, where shown). Compounds with a hit are over-represented: about 2.1% of the library has one in this group of screens.

COc1ccc(CCC(=O)OCC(=O)N(CC(C)C)c2c(N)n(Cc3ccccc3)c(=O)[nH]c2=O)cc1	none (no result: Hck Nef HTS, Runt-SMMHC FRET, Runt-CBFb FRET, TbHK1 inh, p97 inhibitor)
COCCNC(=O)CN(C)S(=O)(=O)c1ccc(Br)cc1	none
COc1ccc(NC2CCCN(C(=O)c3cc(C)nc4cc(F)ccc34)C2)cc1 (configuration not stated)	none (no result: Hck Nef HTS, Runt-SMMHC FRET, Runt-CBFb FRET, TbHK1 inh, p97 inhibitor)
O=C1C=C(Nc2ccccc2C(=O)O)c2ccccc2C1=O	p97 inhibitor 23 | p97 inh conf 21
C/C(=N\NC(=O)c1nnn(-c2nonc2N)c1C(C)C)c1ccc2ccccc2c1	none (no result: Hck Nef HTS, Runt-SMMHC FRET, Runt-CBFb FRET, TbHK1 inh, p97 inhibitor)
O=C1OC(=O)C2C1[C@@H]1CC[C@H]2O1 (some centres not stated)	p97 inhibitor 15.7 | p97 inh conf inactive
CCOC(=O)C1(CCOc2ccccc2)CCN(Cc2cccc(OC)c2OC)CC1	none (no result: Hck Nef HTS, Runt-SMMHC FRET, Runt-CBFb FRET, TbHK1 inh, p97 inhibitor)
COc1ccc(C2Oc3ccccc3C3=C2C(c2cccs2)n2ncnc2N3)cc1 (configuration not stated)	none
CCN(CC)CCCNC(=O)CCC(=O)Nc1ccc2nc(N3CCCCC3)cc(C)c2c1	none
OCC(CO)(CO)N=Cc1c(O)ccc2ccccc12	p97 inhibitor 29 | p97 inh conf inactive
O=C(N/N=C/c1c[nH]c2ccc(Br)cc12)c1ccc2c(c1)OCO2	p97 inhibitor 15.7 | p97 inh conf inactive
COc1cccc(CSc2nnc(-c3ccncc3)n2N)c1	none (no result: Hck Nef HTS, Runt-SMMHC FRET, Runt-CBFb FRET, TbHK1 inh, p97 inhibitor)
C#CCOCCOCCOCCNc1nc(N2CCN(C(=O)C(Cc3ccc(O)cc3)n3cc(C(N)CC(C)C)nn3)CC2)nc(N2CCN(C(=O)C(Cc3cc4ccccc4[nH]3)n3cc(C(N)Cc4ccc(O)cc4)nn3)CC2)n1 (configuration not stated)	p97 inhibitor 18.9 | p97 inh conf 19.8
CN1CCN(CCCNC(=O)Nc2ccc([N+](=O)[O-])cc2)CC1	none (no result: Hck Nef HTS, Runt-SMMHC FRET, Runt-CBFb FRET, TbHK1 inh, p97 inhibitor)
COc1cccc(N=c2oc3ccccc3cc2-c2nc3ccccc3[nH]2)c1	none
CCCCN(C(=O)NCCCCCCNC(=O)N(CCCC)C1CCS(=O)(=O)C1)C1CCS(=O)(=O)C1 (configuration not stated)	none (no result: Hck Nef HTS, Runt-SMMHC FRET, Runt-CBFb FRET, TbHK1 inh, p97 inhibitor)
CC(=O)Oc1cc2c3c(c1)/C(=C1/SC(=S)NC1=O)C(=O)N3C(C)(C)C=C2C	p97 inhibitor 25.4 | p97 inh conf 44.7
O=C1NC(=Nc2ccc(O)cc2)S/C1=C\C=C\c1ccco1	Hck Nef HTS 94, p97 inhibitor 36 | p97 inh conf 31
CCCCn1c(NC(=O)c2ccccc2Cl)c(C#N)c2nc3ccccc3nc21	Runt-SMMHC FRET 60, Runt-CBFb FRET 84, p97 inhibitor 29 | p97 inh conf 40
O=C(NC(=S)Nc1cccc2ncccc12)c1ccco1	none
CCCC1Nc2ccc(C(=O)O)cc2C2C=CCC12 (configuration not stated)	p97 inhibitor 25.8 | p97 inh conf inactive
O=C(CSc1ccc(F)cc1)Nc1ccccc1Br	p97 inhibitor 15 | p97 inh conf inactive
Cc1ccc(S(=O)(=O)CCC(=O)c2ccc(O)cc2O)cc1	p97 inhibitor 16 | p97 inh conf 21
COc1ccc2cc(C#N)c(SCC(=O)N3CC(=O)Nc4ccccc43)nc2c1	RanGTP-Imp inh inconclusive, p97 inhibitor 15.3 | p97 inh conf inactive
CN(C)c1ccc(O)c2c1CC1CC3C(N(C)C)C(=O)C(C(N)=O)=C(O)[C@@]3(O)C(=O)C1=C2O (some centres not stated)	none (no result: Hck Nef HTS, Runt-SMMHC FRET, Runt-CBFb FRET, TbHK1 inh, p97 inhibitor)
COc1ccc2c(C(=O)CCl)c[nH]c2c1	p97 inhibitor 35.6 | p97 inh conf 42.8
C=C1c2cccc(O)c2C(O)=C2C(=O)[C@]3(O)C(O)=C(C(N)=O)C(=O)[C@@H](N(C)C)[C@@H]3[C@@H](O)[C@H]12	p97 inhibitor 63 | p97 inh conf inactive
N#C/C(=C(/O)CCl)c1nc(-c2ccccc2)cs1	RanGTP-Imp inh inconclusive, p97 inhibitor 40.0 | p97 inh conf 37.9
O=C(CSc1ncnc2ccccc12)NCc1ccco1	none
CCOC(=O)c1[nH]c2ccc(Br)cc2c1NC(=O)CCN1CCC(C)CC1	p97 inhibitor 17.0 | p97 inh conf inactive
CSC1=N/C(=C/c2cccnc2)C(=O)N1Cc1ccccc1	none
CN(C(=O)CSc1n[nH]c(-c2cccs2)n1)C1CCS(=O)(=O)C1 (configuration not stated)	none (no result: Hck Nef HTS, Runt-SMMHC FRET, Runt-CBFb FRET, TbHK1 inh, p97 inhibitor)
O=S(=O)(c1ccc2oc(=S)[nH]c2c1)N1CCCCC1	p97 inhibitor 21 | p97 inh conf inactive
O=C(CSC(=S)N1CCOCC1)Nc1ncc2c(n1)CC(c1ccco1)CC2=O (configuration not stated)	none
COc1ccc(N(CC(=O)N/N=C/c2cc(Br)c(C)o2)S(=O)(=O)c2ccc(NC(C)=O)cc2)cc1	p97 inhibitor 15.2 (no result: Runt-SMMHC FRET, Runt-CBFb FRET) | p97 inh conf inactive
Cc1cc(C)cc(C(=O)Nc2ccncc2)c1	none (no result: Hck Nef HTS, Runt-SMMHC FRET, Runt-CBFb FRET, TbHK1 inh, p97 inhibitor)
O=C(Nc1ccc2nc(-c3cccs3)[nH]c2c1)c1cccs1	p97 inhibitor 15 | p97 inh conf 19
Cc1cc(C2=NNC(=NCCc3ccccc3)SC2)c(C)n1-c1c(C)n(C)n(-c2ccccc2)c1=O	p97 inhibitor 16.1 | p97 inh conf inactive
CCN1C(=S)N[C@@H](c2cccs2)C(C(=O)OC)=C1C	none (no result: Hck Nef HTS, Runt-SMMHC FRET, Runt-CBFb FRET, TbHK1 inh, p97 inhibitor)
NC(=O)C(=CNc1nc(-c2ccc(Cl)c(Cl)c2)cs1)C(N)=O	p97 inhibitor 26 (no result: RanGTP-Imp inh) | p97 inh conf 19
COc1ccc(C(=O)NCCS(=O)(=O)N2CCc3ccccc3C2)cc1OC	none (no result: Hck Nef HTS, Runt-SMMHC FRET, Runt-CBFb FRET, TbHK1 inh, p97 inhibitor)
COc1cc(/C=C2/SC(=Nc3ccc(O)cc3)NC2=O)cc(OC)c1O	p97 inhibitor 26 | p97 inh conf 20
CC(C)(C)c1ccc(COC(=O)CNC(=O)CNC(=O)Cc2ccccc2)cc1	none
Cc1[nH]n(-c2ccccc2)c(=O)c1/C=C1\C=NN=C1c1ccccc1	p97 inhibitor 18 | p97 inh conf 17
COc1ccc(-n2c(NC(=O)c3ccco3)c(C#N)c3nc4ccccc4nc32)cc1	RanGTP-Imp inh 128, p97 inhibitor 32 | p97 inh conf 29
Cc1ccc(-c2nn(-c3ccccc3)cc2NC(=O)CCl)cc1	p97 inhibitor 16 | p97 inh conf 29
Cc1cc(=O)n(C2CCS(=O)(=O)C2)[nH]1 (configuration not stated)	p97 inhibitor 24 (no result: RanGTP-Imp inh) | p97 inh conf inactive
O=C1CC2(CCN(C(=O)C3CC(=O)N(c4ccc(F)cc4)C3)CC2)Oc2ccccc21 (configuration not stated)	none (no result: Hck Nef HTS, Runt-SMMHC FRET, Runt-CBFb FRET, TbHK1 inh, p97 inhibitor)
C=CCn1c(NC(=O)c2ccc(Br)o2)c(S(=O)(=O)c2ccccc2)c2nc3ccccc3nc21	RanGTP-Imp inh 45, p97 inhibitor 20 | p97 inh conf inactive
O=C(O)c1ccccc1-c1nc(-c2ccccc2)c(-c2ccccc2)[nH]1	none
Cc1csc2c(=O)sc(NC(=O)c3ccc(F)cc3Cl)nc12	p97 inhibitor 16.9 | p97 inh conf 19.5
Cc1[nH]c2ccccc2c1/C=N/NC(=O)c1cc(-c2ccccc2)n[nH]1	p97 inhibitor 20.6 | p97 inh conf 17.3
O=C1CCCC/C1=C\Nc1ccc(O)cc1	p97 inhibitor 21 | p97 inh conf inactive
CCOC(=O)N1CCN(C(=O)C2CCN(S(=O)(=O)N3CCC4(CC3)OCCO4)CC2)CC1	none (no result: Hck Nef HTS, Runt-SMMHC FRET, Runt-CBFb FRET, TbHK1 inh, p97 inhibitor)

High-throughput results (PubChem)
